Assay [1] has as its target T1, Thymidylate synthase (Lactobacillus casei) (UniProt P00469).
T1 sequence (whole entry): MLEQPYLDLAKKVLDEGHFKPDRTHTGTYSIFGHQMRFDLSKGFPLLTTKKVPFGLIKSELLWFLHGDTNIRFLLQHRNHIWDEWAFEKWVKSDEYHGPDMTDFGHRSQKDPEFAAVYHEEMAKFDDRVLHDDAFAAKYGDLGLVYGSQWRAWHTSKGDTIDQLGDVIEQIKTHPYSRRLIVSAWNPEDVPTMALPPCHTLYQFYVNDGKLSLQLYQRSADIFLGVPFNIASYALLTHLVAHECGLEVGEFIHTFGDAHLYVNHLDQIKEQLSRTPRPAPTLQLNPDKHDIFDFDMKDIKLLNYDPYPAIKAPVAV
As to the kind of experiment: Inactivation of thymidylate synthetase measured as kobs at a dose 30.0.0 pH 6.8, 30 degrees Centigrade. Conditions: Lacticaseibacillus casei. The method, boiled down:
(§1)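 L. casei (methotrexate-resistant) thymidylate synthetase, activated in 50 mM 2-mercaptoethanol, then freed of thiol on Sephadex G-25 in 0.05 M phosphate pH 6.8; 0.1–0.4 μM enzyme preincubated at 30 °C with inhibitor in 6 mM potassium phosphate pH 6.8, 3 mM MgCl2, 0.12 mM EDTA. Aliquots at 0–50 s assayed 60 s with 50 μM [5-3H]dUMP; ln % activity vs time gives kobs.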

In assay [2] the target is T1, Thymidylate synthase (Lactobacillus casei). The assay can be described thus: Inactivation of thymidylate synthetase measured as kobs at a dose 3.0 pH 6.8, 30 degrees Centigrade. Particulars: Lacticaseibacillus casei. The essentials:
as §1

Assay [3] shares this target. The assay can be described thus: Inactivation of thymidylate synthetase measured as k2 at 6.8 pH 30 degrees Celsius temp. Conditions: Lacticaseibacillus casei. The method, boiled down:
as §1

The target is the same in assay [4]. The assay can be described thus: Inactivation of thymidylate synthetase measured as kobs at a dose 10.0 pH 6.8, 30 degrees Centigrade. Particulars: Lacticaseibacillus casei. The method, boiled down: as §1
The target is the same in assay [5]. The assay can be described thus: Inactivation of thymidylate synthetase measured as kobs at a dose 1.0 pH 6.8, 30 degrees Centigrade. Particulars: Lacticaseibacillus casei. The essentials:
as §1

For assay [6] the target is unchanged. The assay can be described thus: Inactivation of thymidylate synthetase measur as kcat at 6.8 pH 30 degrees Celsius temp. Conditions: Lacticaseibacillus casei. The method, boiled down: (§2)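 Thymidylate synthetase from methotrexate-resistant Lactobacillus casei, activated by dialysis against 0.1 M potassium phosphate pH 6.8 with 50 mM mercaptoethanol, then freed of thiol on Sephadex G-25. Enzyme at 0.1–0.4 μM preincubated at 30 °C in 6 mM potassium phosphate pH 6.8, 3 mM MgCl2, 0.12 mM EDTA with inhibitor, with or without substrate for protection. Aliquots were taken over time and assayed.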

For assay [7], the target named is T2, Thymidylate synthase (Lactobacillus casei, UniProt P00469).
T2 sequence (P00469 whole entry): T1 sequence (whole entry)
As to the kind of experiment: Inactivation of thymidylate synthetase measured asKi at 6.8 pH 30 degrees Celsius temp. Further details: species or system Lacticaseibacillus casei. The essentials:
as §1

Assay [8] has as its target T1, Thymidylate synthase (Lactobacillus casei). As to the kind of experiment: Inactivation of thymidylate synthetase measured as k2 at 7 pH 4 degrees Celsius temp. Conditions: Lacticaseibacillus casei.
The target of assay [9] is T2, Thymidylate synthase. As to the kind of experiment: Inactivation of thymidylate synthetase measured as Ki at 6.8 pH 30 degrees Celsius temp. Also on record: species or system Lacticaseibacillus casei. The essentials: as §1
In assay [10] the target is T1, Thymidylate synthase (Lactobacillus casei). As to the kind of experiment: Inactivation of thymidylate synthetase measured as kcat at 6.8 pH 30 degrees Centigrade temp. Particulars: Lacticaseibacillus casei. The method, boiled down:
as §1

The target is the same in assay [11]. The assay can be described thus: Inactivation of thymidylate synthetase measured as kobs at 0.6 pH 30 degrees Celsius temp. Particulars: Lacticaseibacillus casei. The essentials: as §2
The target is the same in assay [12]. As to the kind of experiment: Substrate concentration measured for Inactivation of thymidylate synthetase at a dose 0.6, pH 6.8, 30 degrees Centigrade. Particulars: Lacticaseibacillus casei. The essentials: as §2
For assay [13] the target is unchanged. As to the kind of experiment: Substrate concentration measured for Inactivation of thymidylate synthetase at a dose 2.0 pH 6.8, 30 degrees Centigrade. Particulars: Lacticaseibacillus casei. The essentials: as §2
Assay [14] has the same target. The assay can be described thus: Inactivation of thymidylate synthetase measured as kobs at 2.0 pH 30 degrees Celsius temp. Conditions: Lacticaseibacillus casei. The essentials: as §2
For assay [15] the target is unchanged. The assay can be described thus: Inactivation of thymidylate synthetase measured as kobs at a dose 5.56, pH 6.8, 30 degrees Centigrade. Conditions: Lacticaseibacillus casei. The method, boiled down:
as §2

Assay [16] shares this target. The assay can be described thus: Inactivation of thymidylate synthetase measured as kobs at a dose 10.0, pH 6.8, 30 degrees Centigrade. Particulars: Lacticaseibacillus casei. The method, boiled down: as §2
The target is the same in assay [17]. The assay can be described thus: Substrate concentration measured for Inactivation of thymidylate synthetase at a dose 5.56, pH 6.8, 30 degrees Centigrade. Particulars: Lacticaseibacillus casei. The method, boiled down: as §2
Assay [18] shares this target. The assay can be described thus: Substrate concentration measured for Inactivation of thymidylate synthetase at a dose 10.0 pH 6.8, 30 degrees Centigrade. Particulars: Lacticaseibacillus casei. The method, boiled down:
as §2

The target is the same in assay [19]. As to the kind of experiment: Inactivation of thymidylate synthetase measured as k2 at 7 pH 24 degrees Celsius temp. Particulars: Lacticaseibacillus casei.

SMILES strings stand for the structures.

As to `O=C1C=CC(=O)C(c2ccccc2)=C1`, the k obs in assay [1] was found to be 0.078 s⁻¹; in assay [2] it was 0.007 s⁻¹; in assay [4], 0.025 s⁻¹; in assay [5] it was 0.0034 s⁻¹. The k2 in assay [3] turned out to be 2600.
Take `O=c1[nH]c(=O)n([C@H]2C[C@H](O)[C@@H](COP(=O)(O)O)O2)cc1[N+](=O)[O-]` [5-NITRO-DUMP]: in [6], the k cat was found to be 0.146 s⁻¹. Further, the Ki at Thymidylate synthase [7] worked out at 500 nM. In assay [3], this compound had a k2 of 300000 M⁻¹ s⁻¹.
On to `CCN1C(=O)C=CC1=O`, for which the k2 in assay [8] came out at 13 M⁻¹.
The compound `O=C(CBr)c1cn([C@H]2C[C@H](O)[C@@H](COP(=O)(O)O)O2)c(=O)[nH]c1=O` had a Ki at Thymidylate synthase [9] of 4000 nM. In [10], this compound came in with a k cat of 0.0025 s⁻¹. Moreover, the k2 in [3] amounted to 600 M⁻¹ s⁻¹.
Compound `O=C(CBr)c1cn(C2CC(O)C(OP(=O)(O)O)O2)c(=O)[nH]c1=O` (centres undefined) returned a Ki at Thymidylate synthase [7] of 2000 nM. Besides, the k cat in [10] was found to be 0.065 s⁻¹. The k2 in assay [3] was 32000.
Regarding `O=C1C=CC(=O)C=C1`, the k obs was 0.0025 s⁻¹ in assay [11] and 0.0126 s⁻¹ in assay [14]. Also, the Substrate in assay [12] and in assay [13] was 0 µM each time.
With `O=C1C=CC(=O)C(c2cn([C@H]3C[C@H](O)[C@@H](CO)O3)c(=O)[nH]c2=O)=C1`, the results for the k obs in assay [15] and in assay [16] were 0.0029 s⁻¹ and 0.0048 s⁻¹, respectively. For the same compound, the Substrate in assay [17] and in assay [18] was 0 µM each time.
As for `NC(=O)CI`, the k2 in [19] came out at 7 M⁻¹.
